Measured values taken from ChEMBL document CHEMBL1130160 (J Med Chem, 1997).

How the values were obtained:
MCF7 = assay: Inhibition of MCF-7 cell proliferation stimulated by 10e-[…] M 17-beta-estradiol; Not active at the doses tested; assay type: functional, cell-based, Homo sapiens
Rattus norvegicus [1] = assay: Dose required to reduce serum cholesterol by 50% relative to OVX controls was determined (in vivo); assay type: functional
Method in brief: (§1)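 OVX Sprague–Dawley rats (75 days old), 5–6 per group, dosed once daily by oral gavage for 4 consecutive days, starting 14 days after ovariectomy. Vehicle was 20% β-hydroxycyclodextrin at 1 mL/kg, or 1.5% carboxymethylcellulose in some cases. Rats were fasted after the last dose and bled by cardiac puncture next morning.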

Rattus norvegicus [2] = assay: Percent decrease in serum cholesterol relative to OVX control at 0.1 mg/kg in rat was determined (in vivo); assay type: functional; method in brief: as §1
Rattus norvegicus [3] = assay: Percent decrease in serum cholesterol relative to OVX control at 1 mg/kg in rat; assay type: functional; method in brief: as §1
Rattus norvegicus [4] = assay: Percent decrease in serum cholesterol relative to OVX control at 10 mg/kg in rat was determined (in vivo); assay type: functional; method in brief: as §1
Rattus norvegicus [5] = assay: Minimum effective dose at which significant increase in uterine eosinophil peroxidase (EPO) activity in rat was determined (in vivo); assay type: functional; details: read-out: MED
Rattus norvegicus [6] = assay: Minimum effective dose at which significant increase in uterine weight/body weight in rat was determined (in vivo); assay type: functional; details: read-out: MED
Method in brief: (§2)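 In 75-day OVX Sprague–Dawley rats dosed orally for 4 days, beginning 2 weeks post-ovariectomy with 5–6 rats per group, whole uteri were weighed the morning after fasting. MED is the lowest dose giving a significant (p≤0.05) rise in uterine weight/body weight, expressed as % increase over OVX controls ±SE.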

Rattus norvegicus [7] = assay: Eosinophil peroxidase activity expressed as Vmax was determined in rat (in vivo) Eosinophil peroxidase activity expressed as Vmax was determined in rat (in vivo); assay type: functional; set-up: unit not given here
Rattus norvegicus [8] = assay: Minimum effective dose at which significant increase in uterine weight/body weight in rat was determined (in vivo); expressed as % increase relative to ovariectomized (OVX) controls; assay type: functional; method in brief: as §2
Estrogen receptor = Estrogen receptor (Homo sapiens, UniProt Q92731+P03372); details: mcf7
Rattus norvegicus [9] = assay: Percent decrease in serum cholesterol relative to OVX control at 0.1 mg/kg in rats; assay type: functional; method in brief: as §1
Rattus norvegicus [10] = assay: Percent decrease in serum cholesterol relative to OVX control at 1.0 mg/kg in rats; assay type: functional; method in brief: as §1
Rattus norvegicus [11] = assay: Percent protection of bone mineral density in the distal femur of OVX rat at a dose of 0.1 mg/kg/day; assay type: functional
Method in brief: (§3)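 OVX Sprague–Dawley rats (6-month old, or 75-day old in one case) were dosed orally each day for 35 days, starting 4 days after ovariectomy. Digitized X-rays of the right distal femoral metaphysis gave BMD. % protection = (test − OVX)/(sham − OVX) × 100, reported ±SE.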

Rattus norvegicus [12] = assay: Percent protection of bone mineral density in the distal femur of OVX rat at a dose of 1 mg/kg/day; assay type: functional; method in brief: as §3
Rattus norvegicus [13] = assay: Percent protection of bone mineral density in the distal femur of OVX rat at a dose of 10 mg/kg/day; assay type: functional; method in brief: as §3

| Compound | IC50 (MCF7) | ED50 (Rattus norvegicus [1]) [mg/kg] | Decrease (Rattus norvegicus [2]) [%] | Decrease (Rattus norvegicus [3]) [%] | Decrease (Rattus norvegicus [4]) [%] | minimal effective dose (Rattus norvegicus [5]) [mg/kg] | minimal effective dose (Rattus norvegicus [6]) [mg/kg] | Eosinophil peroxidase activity (Vmax) (Rattus norvegicus [7]) | Increase (Rattus norvegicus [8]) [%] | IC50 (Estrogen receptor) [µM] | Decrease (Rattus norvegicus [9]) [%] | Decrease (Rattus norvegicus [10]) [%] | Protection (Rattus norvegicus [11]) [%] | Protection (Rattus norvegicus [12]) [%] | Protection (Rattus norvegicus [13]) [%] |
| --- | --- | --- | --- | --- | --- | --- | --- | --- | --- | --- | --- | --- | --- | --- | --- |
| C[C@]12CC[C@@H]3c4ccc(O)cc4CC[C@H]3[C@@H]1CC[C@@H]2O [ESTRADIOL] | Not Active | – | – | – | – | – | – | – | – | – | – | – | – | – | – |
| CCSCc1ccc(-c2sc3cc(O)ccc3c2C(=O)c2ccc(OCCN3CCCCC3)cc2)cc1 | – | 2.5 | 21.7 | 40.1 | 63 | 1 | 1 | 36.9 | 30.5 | 0.1 | – | – | – | – | – |
| CCCCc1ccc(-c2sc3cc(O)ccc3c2C(=O)c2ccc(OCCN3CCCCC3)cc2)cc1 | – | 2.3 | 21.3 | 14.5 | 72 | 10 | > 10 | 20.8 | – | 0.01 | – | – | – | – | – |
| O=C(c1ccc(OCCN2CCCCC2)cc1)c1c(C2CCCC2)sc2cc(O)ccc12 | – | 1.2 | – | – | 69.6 | > 10 | > 10 | – | – | – | 18.4 | 55.6 | – | – | – |
| O=C(c1ccc(OCCN2CCCCC2)cc1)c1c2ccc(O)cc2sc1[C@H]1CC[C@H](O)CC1 | – | 1 | – | – | 60.4 | > 10 | 0.1 | – | 46.7 | – | 48.7 | 41.1 | 17 | 61.3 | 67.4 |
| Cl.O=C(c1ccc(OCCN2CCCCC2)cc1)c1c(-c2ccc(F)cc2)sc2cc(O)ccc12 | – | 1.4 | 20.6 | 46 | 71.9 | > 10 | 1 | – | 50.2 | 0.0023 | – | – | – | – | – |
| Cc1sc2cc(O)ccc2c1C(=O)c1ccc(OCCN2CCCCC2)cc1 | – | 1.8 | – | – | 62.9 | > 10 | > 10 | – | – | – | 8.3 | 53.8 | – | – | – |
| O=C(c1ccc(OCCN2CCCCC2)cc1)c1c(-c2cccc(O)c2)sc2cc(O)ccc12 | – | 0.8 | – | – | – | > 10 | > 10 | – | – | 0.0032 | – | – | -30.9 | 79.7 | 44.2 |
| O=C(c1ccc(OCCN2CCCCC2)cc1)c1c(-c2ccc(-c3ccccc3)cc2)sc2cc(O)ccc12 | – | 2.4 | 12.9 | 37 | 68.5 | 1 | 0.1 | 25.4 | 50.3 | 0.1 | – | – | – | – | – |
| O=C(c1ccc(OCCN2CCCCC2)cc1)c1c(-c2cc[n+]([O-])cc2)sc2cc(O)ccc12 | – | > 10 | – | – | 42.6 | > 10 | > 10 | – | – | 0.1 | -16.6 | 1.8 | – | – | – |
| C=Cc1ccc(-c2sc3cc(O)ccc3c2C(=O)c2ccc(OCCN3CCCCC3)cc2)cc1 | – | 10 | -7 | 41.5 | 49.7 | 1 | 0.1 | 48 | 26.9 | – | – | – | – | – | – |
| COC(=O)c1ccc2c(C(=O)c3ccc(OCCN4CCCCC4)cc3)c(-c3ccc(O)cc3)sc2c1.Cl | – | 2.8 | 13.8 | 42.8 | 61 | > 10 | 0.1 | – | 37.5 | – | – | – | -10 | 17 | 43.9 |
| Cl.O=C(c1ccc(OCCN2CCCCC2)cc1)c1c(-c2ccccc2)sc2cc(O)ccc12 | – | < 0.1 | 55.6 | 53.4 | 66 | > 10 | 0.1 | – | 38.7 | 0.0025 | – | – | – | – | – |
| CC(C)c1sc2cc(O)ccc2c1C(=O)c1ccc(OCCN2CCCCC2)cc1 | – | > 10 | – | – | 35 | > 10 | > 10 | – | – | – | 12.4 | 30.5 | – | – | – |
| COC(=O)c1ccc(-c2sc3cc(O)ccc3c2C(=O)c2ccc(OCCN3CCCCC3)cc2)cc1 | – | 3.8 | 23.8 | 42.1 | 56.1 | 10 | 1 | 13.2 | 37.2 | – | – | – | – | – | – |
| COc1ccc(-c2sc3cc(OC)ccc3c2C(=O)c2ccc(OCCN3CCCCC3)cc2)cc1.Cl | – | < 0.1 | 62.2 | 78 | 68.5 | > 10 | 0.1 | – | 57.3 | 0.3 | – | – | – | – | – |
| CSc1ccc(-c2sc3cc(O)ccc3c2C(=O)c2ccc(OCCN3CCCCC3)cc2)cc1 | – | 0.9 | 27.7 | 51.5 | 75.3 | 1 | 1 | 37.5 | 50.2 | – | – | – | – | – | – |
| O=C(c1ccc(OCCN2CCCCC2)cc1)c1c(C2CCCCC2)sc2cc(O)ccc12 | – | 2.1 | – | – | 61.7 | > 10 | 1 | – | 30.2 | – | -0.1 | 52.9 | – | – | – |
| CCc1sc2cc(O)ccc2c1C(=O)c1ccc(OCCN2CCCCC2)cc1 | – | – | – | – | 31.1 | > 10 | 10 | – | 55.03 | – | 4.4 | 26.5 | – | – | – |
| O=C(c1ccc(OCCN2CCCCC2)cc1)c1c(-c2ccncc2)sc2cc(O)ccc12 | – | 14.6 | – | – | 47.6 | > 10 | 1 | – | 33.3 | 0.1 | 7.2 | 24 | – | – | – |
| O=C(c1ccc(OCCN2CCCCC2)cc1)c1c(-c2ccsc2)sc2cc(O)ccc12 | – | > 10 | – | – | 31.8 | > 10 | 10 | – | – | 0.01 | 0.6 | – | – | – | – |
| Cl.O=C(c1ccc(OCCN2CCCCC2)cc1)c1c(-c2ccc(Cl)cc2)sc2ccccc12 | Not Active | – | – | – | – | – | – | – | – | – | – | – | – | – | – |
| Cc1ccc(-c2sc3cc(O)ccc3c2C(=O)c2ccc(OCCN3CCCCC3)cc2)cc1.Cl | – | 2.9 | 12.2 | 26.5 | 69.1 | > 10 | 1 | – | 34.6 | 0.05 | – | – | – | – | – |
| Cl.O=C(c1ccc(OCCN2CCCCC2)cc1)c1c(-c2ccc(Cl)cc2)sc2cc(O)ccc12 | – | 0.3 | 32.3 | 69.9 | 65 | > 10 | 0.1 | – | 56.5 | 0.001 | – | – | – | – | – |
| O=C(c1ccc(OCCN2CCCCC2)cc1)c1c(-c2cccs2)sc2cc(O)ccc12 | – | 11 | – | – | – | > 10 | 1 | – | – | 0.02 | – | -0.9 | – | – | – |
| Cc1cc(-c2sc3cc(O)ccc3c2C(=O)c2ccc(OCCN3CCCCC3)cc2)cc(C)c1O | – | 1.8 | 23.1 | 40.2 | 69.1 | 1 | 1 | 40.8 | 33.8 | 0.1 | – | – | – | – | – |
| O=C(c1ccc(OCCN2CCCCC2)cc1)c1c(-c2cccc3ccccc23)sc2cc(O)ccc12 | – | 0.5 | – | – | 67.8 | > 10 | > 10 | – | – | 0.0008 | 40.1 | 53.9 | – | – | – |
| NC(=O)c1ccc2c(C(=O)c3ccc(OCCN4CCCCC4)cc3)c(-c3ccc(O)cc3)sc2c1 | – | – | – | – | – | > 10 | 10 | – | 30.7 | 1 | – | -14.9 | – | – | – |
